Measured values from ChEMBL document CHEMBL1157427, “In vitro and in vivo anti-tumoral activities of imidazo[1,2-a]quinoxaline, imidazo[1,5-a]quinoxaline, and pyrazolo[1,5-a]quinoxaline derivatives” (Bioorg Med Chem, 2008).
Active and inactive are the calls of the source. The rule behind the calls is not given here.

Key:
[1] = tested on: A-375; test: Cytotoxicity against human A375 cells after 96 hrs by MTT assay; assay type: functional, cell-based; conditions: A-375, 96 h
Method in brief: (§1)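 Cells were seeded at 5000/well in DMEM (M4Be) or RPMI-1640 (others) and attached overnight. They were then exposed for 96 h at 37 °C, 5% CO2 to 10^-4 to 10^-10 […] in 1% DMSO/medium. MTT was added for 4 h, formazan dissolved in isopropanol/1 M HCl, and OD read at 570 nm. Survival was taken as % of vehicle control and IC50 as 50% growth inhibition. ≥3 experiments in triplicate; mean ± SD.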

[2] = tested on: Raji; test: Cytotoxicity against human Raji cells after 96 hrs by MTT assay; assay type: functional, cell-based; method in brief: as §1
[3] = Cytotoxicity against human RPMI7591 cells after 96 hrs by MTT assay; assay type: functional, cell-based
[4] = Cytotoxicity against human M4Be cells after 96 hrs by MTT assay; assay type: functional, cell-based; method in brief: as §1
[5] = tested on: LS174T; test: Cytotoxicity against human LS174T cells after 96 hrs by MTT assay; assay type: functional, cell-based; method in brief: as §1
[6] = tested on: M4Be; test: Antitumor activity against human M4Be cells xenografted Swiss nude mouse assessed as reduction in tumor volume at 20 mg/kg, ip administered twice a week for 3 weeks measured from day 18 to day 55; assay type: functional, organism-based; set-up: dose 20 mg/kg
Method in brief: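 Female Swiss nude mice (7 weeks old) were given 3×10^6 M4Be cells s.c. in the flank. At ~0.7 cm3 they were randomized, 6 per group, and received 20 mg/kg twice weekly (Mon/Thu) for 3 weeks in intralipid/DMSO (50:50), with the cycle repeated after 15 days. Controls received vehicle. Calipers twice weekly, V = 0.5ab². Repeated-measures ANOVA with contrast test, significance 0.02. Mean ± SEM.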

[7] = Toxicity in ip dosed Swiss mouse; assay type: organism-based; conditions: in vivo
Method in brief: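 Single intraperitoneal doses of 30 to 300 mg/kg given to healthy Swiss mice. Compound dissolved in intralipid/DMSO (50:50, v/v) because of poor water solubility. Read-out is the 50% lethal dose (LD50).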

[8] = tested on: MCF7; test: Cytotoxicity against human MCF7 cells after 96 hrs by MTT assay; assay type: functional, cell-based; conditions: MCF7, 96 h; method in brief: as §1

Compound	IC50 [1]	other results
Nc1nc2ccccc2n2c(CCc3ccccc3)cnc12	2.35 µM	
CNc1nc2ccccc2n2c(CC(C)C)cnc12	31.6 µM	
CC(C)Cc1cnc2c(N(C)C)nc3ccccc3n12	66.3 µM	
CNc1nc2ccccc2n2cncc12	85.3 µM	
CN(Cc1cnc2nc(N)nc(N)c2n1)c1ccc(C(=O)N[C@@H](CCC(=O)O)C(=O)O)cc1 [METHOTREXATE]		IC50 [2]: 0.04 µM
CNc1nc2ccccc2n2c(-c3ccccc3)ncc12	> 400 µM	
CN(C)c1nc2ccccc2n2c(CCc3ccccc3)cnc12	80.1 µM	
CC(C)Cn1cnc2c(N)nc3ccccc3c21 [IMIQUIMOD]		IC50 [3]: 53.7 µM; IC50 [4]: 33.5 µM; IC50 [5]: 34.4 µM
CC(C)Cc1cc2c(N(C)C)nc3ccccc3n2n1	101 µM	
Cc1cccc(Cl)c1Nc1nc2ccccc2n2c(CCc3ccccc3)cnc12	329 µM	
CN(C)c1nc2ccccc2n2cncc12	121 µM	
CNc1nc2ccccc2n2c(C)ncc12	100 µM	
Clc1nc2ccccc2n2c(CCc3ccccc3)cnc12	24 µM	
CCc1c2c(nc3ccc(OC(=O)N4CCC(N5CCCCC5)CC4)cc13)-c1cc3c(c(=O)n1C2)COC(=O)[C@]3(O)CC [IRINOTECAN]		IC50 [5]: 1.16 µM
Cc1cccc(Cl)c1Nc1nc2ccccc2n2c(CC(C)C)cnc12	> 400 µM	
COc1nc2ccccc2n2c(CCc3ccccc3)cnc12	47.8 µM	
CNc1nc2ccccc2n2nc(CC(C)C)cc12	78.6 µM	
CNc1nc2ccccc2n2c(CCc3ccccc3)cnc12		Activity [6]: Active; IC50 [3]: 4.23 µM; LD50 [7]: > 300 mg/kg; IC50 [2]: 6.23 µM; IC50 [4]: 2.58 µM; IC50 [5]: 4.12 µM; IC50 [8]: 1080 nM
